Assay results from ChEMBL document CHEMBL5107939, “Optimization of brain-penetrant picolinamide derived leucine-rich repeat kinase 2 (LRRK2) inhibitors” (RSC Med Chem, 2021).

What was measured:
[1] = In vivo inhibition of LRRK2 in CD rat assessed as reduction in serine 935 phosphorylated LRRK2 in striatum at 30 mg/kg, po and measured after 2 hrs by MSD immunoassay; assay type: functional
Summary of the method: (§1)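 Male CD rats (125-150 g) dosed orally with compound suspended in 10% Tween 80 (5 mL/kg) or vehicle, euthanized by CO2 2 h later; striatum dissected, frozen on dry ice; pSer935 LRRK2 measured by MSD immunoassay as pSer935/total LRRK2 ratio, mean ± S.E.M.; one-way ANOVA with Dunnett's post hoc test.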

[2] = MRT in po dosed Beagle dog and measured upto 24 hrs by LC-MS/MS analysis; assay type: ADME, organism-based, Canis lupus familiaris; conditions: in vivo
[3] = Drug metabolism in human hepatocytes assessed as (R)-2-(1-(4-amino-5-(trifluoromethyl)pyridin-2-yl)pyrrolidin-3-yl)propan-2-ol metabolite formation compound at 0.3 uM and measured after 120 mins by LC-MS/MS analysis; assay type: ADME, cell-based, Hepatocyte; conditions: 2 h
[4] = MRT in po dosed CD rat measured after 120 mins by LC-MS/MS analysis; assay type: ADME, organism-based; conditions: in vivo
Homo sapiens [5] = organism: Homo sapiens; test: Selectivity of inhibition of human LRRK2 to human MINK1
[6] = Toxicity in CD rat assessed clinical signs of toxicity at 50 to 100 mg/kg, po BID administered for 4 days; assay type: organism-based; conditions: in vivo, 96 h, dose 50-100 mg/kg, time 4 day
Homo sapiens [7] = organism: Homo sapiens; test: Selectivity of inhibition of human LRRK2 to human IRAK4
[8] = Oral bioavailability in Beagle dog and measured upto 24 hrs by LC-MS/MS analysis; assay type: ADME, organism-based, Canis lupus familiaris; conditions: in vivo
[9] = target: Adenosine receptor A2a (Homo sapiens) (UniProt P29274); test: Inhibition of human adenosine A2A receptor at 10 uM by radioligand binding assay
Summary of the method: (§2)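 Single-concentration radioligand binding screen (Eurofins Panlabs); IC50 by non-linear least-squares regression; Ki via Cheng-Prusoff from observed IC50, radioligand concentration and historical KD; Hill coefficient reported.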

[10] = In vivo inhibition of LRRK2 in CD rat assessed as reduction in serine 935 phosphorylated LRRK2 in striatum at 3 mg/kg, po and measured after 2 hrs by MSD immunoassay; assay type: functional; summary of the method: as §1
[11] = Intrinsic clearance in po dosed CD rat measured after 120 mins by LC-MS/MS analysis; assay type: ADME, organism-based; conditions: in vivo, 2 h
[12] = In vivo inhibition of LRRK2 in CD rat assessed as reduction in serine 935 phosphorylated LRRK2 in striatum at 100 mg/kg, po and measured after 2 hrs by MSD immunoassay; assay type: functional; summary of the method: as §1
[13] = Plasma clearance in po dosed CD rat measured after 120 mins by LC-MS/MS analysis; assay type: ADME, organism-based
[14] = target: T1, Leucine-rich repeat serine/threonine-protein kinase 2 (Homo sapiens, UniProt Q5S007, G2019S); test: Inhibition of human LRRK2 G2019S mutant expressed in human SH-SY5Y cells assessed as inhibition of tetracycline induced LRRK2 phosphorylation at Ser935 residue incubated for 90 mins by MSD assay; assay type: cell-based
Summary of the method: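 SH-SY5Y neuroblastoma cells carrying LRRK2 G2019S, grown in DMEM/F-12 with GlutaMax, 10% Tet-free FBS, nonessential amino acids and pen-strep at 37 °C, 5% CO2. Expression induced with Tet (2 µg/ml) 48-72 h before treatment. Compound exposure 90 min. Lysates captured on anti-LRRK2-coated MSD plates, probed for pSer935 or total LRRK2 with Sulfo-Tag read-out. IC50 from standard 4P fit of % inhibition.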

[15] = test system: P-gp (rat Mdr1a) (Homo sapiens); test: Substrate activity at P-gp (unknown origin) expressed in LLC-PK1 cells transfected with rat Mdr1a assessed as apparent permeability at 0.1 uM incubated for 3 hrs by LC-MSMS analysis; assay type: ADME, cell-based
[16] = Drug metabolism in rat hepatocytes assessed as (R)-2-(1-(4-amino-5-(trifluoromethyl)pyridin-2-yl)pyrrolidin-3-yl)propan-2-ol metabolite formation compound at 0.3 uM and measured after 120 mins by LC-MS/MS analysis; assay type: ADME, cell-based, Hepatocyte; conditions: 2 h
[17] = Toxicity in CD rat assessed micronucleus induction in bone marrow at 50 to 100 mg/kg, po BID administered for 4 days; assay type: organism-based; conditions: in vivo, 96 h, dose 50-100 mg/kg, time 4 day
Homo sapiens [18] = organism: Homo sapiens; test: Selectivity of inhibition of human LRRK2 to human CLK2
[19] = target: Substance-P receptor (Homo sapiens) (UniProt P25103); test: Inhibition of human tachykinin NK1 receptor at 10 uM by radioligand binding assay; summary of the method: as §2
[20] = target: Sodium channel protein type 5 subunit alpha (Homo sapiens, UniProt Q14524); test: Inhibition of human NaV1.5 expressed in HEK293 by PatchXpress automated patch clamp assay; assay type: cell-based
[21] = Plasma clearance in po dosed Beagle dog and measured upto 24 hrs by LC-MS/MS analysis; assay type: ADME, organism-based, Canis lupus familiaris
[22] = target: Voltage-gated inwardly rectifying potassium channel KCNH2 (Homo sapiens, UniProt Q12809); test: Inhibition of human ERG tail current in cells at -80 mV holding potential by PatchXpress automated patch clamp assay; assay type: toxicity
[23] = In vivo inhibition of LRRK2 in CD rat assessed as reduction in serine 935 phosphorylated LRRK2 in striatum at 10 mg/kg, po and measured after 2 hrs by MSD immunoassay; assay type: functional; summary of the method: as §1
[24] = Intrinsic clearance in po dosed Beagle dog and measured upto 24 hrs by LC-MS/MS analysis; assay type: ADME, organism-based, Canis lupus familiaris; conditions: in vivo
Homo sapiens [25] = organism: Homo sapiens; test: Selectivity ratio, ratio of IC50 for inhibition of CLK2 (unknown origin) to IC50 for inhibition of recombinant human GST20 tagged truncated LRRK2 G2019S mutant
[26] = Brain to plasma permeability coefficient, Kp in CD rat plasma assessed as unbound fraction at 3 to 100 mg/kg, po and measured after 2 hrs by LC/MS/MS analysis; assay type: ADME, organism-based; conditions: in vivo, dose 3-100 mg/kg
[27] = target: T2, Adenosine receptor A1 (Homo sapiens) (UniProt P30542); test: Inhibition of human adenosine A1 receptor at 10 uM by radioligand binding assay; summary of the method: as §2
T2 sequence (whole entry): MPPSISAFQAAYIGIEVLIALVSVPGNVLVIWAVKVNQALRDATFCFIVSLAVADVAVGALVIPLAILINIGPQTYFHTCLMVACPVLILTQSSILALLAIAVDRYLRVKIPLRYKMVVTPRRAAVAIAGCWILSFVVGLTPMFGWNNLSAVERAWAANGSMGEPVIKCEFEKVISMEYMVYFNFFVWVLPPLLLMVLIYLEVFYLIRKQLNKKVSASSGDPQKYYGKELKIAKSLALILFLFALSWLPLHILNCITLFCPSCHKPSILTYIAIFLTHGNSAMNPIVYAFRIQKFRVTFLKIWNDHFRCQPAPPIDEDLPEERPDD

[28] = Inhibition of calcium channel (unknown origin); set-up: species or system Homo sapiens
[29] = Mutagenicity in Salmonella typhimurium TA98 at 30 to 5000 ug in presence of S9 metabolic activation system for 48 hrs by ames test; assay type: toxicity, Salmonella enterica subsp. enterica serovar Typhimurium; conditions: dose 30-5000 µg
Summary of the method: (§3)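 Plate incorporation Ames test with S9 from phenobarbital/beta-naphthoflavone-induced male Wistar Han rat liver; 30, 100, 300, 1000, 3000, 5000 µg/plate; triplicate minimal glucose agar plates with trace histidine; 48 h at 37 °C; positive if 2-fold revertant increase over vehicle with dose relation.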

Cavia porcellus = organism: Cavia porcellus; test: Inhibition of guinea pig adenosine transporter at 1 uM by radioligand binding assay; summary of the method: as §2
[30] = target: T1, Leucine-rich repeat serine/threonine-protein kinase 2; test: Inhibition of recombinant human GST20 tagged truncated LRRK2 G2019S mutant assessed as substrate phosphorylation preincubated for 15 mins followed by substrate addition and measured after 90 mins using fluorescein-labeled LRRK2tide as substrate in presence of ATP by TR-FRET based Lanthascreen kinase activity assay
Summary of the method: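 Enzyme 1.25 nM in 50 mM Tris pH 8.5, 10 mM MgCl2, 0.01% Brij-35, 1 mM EGTA, 2 mM DTT, 0.05 mM orthovanadate. Compound (top 9.99 µM in DMSO, ten-point serial dilution) preincubated 15 min at RT. […] Stopped with EDTA plus 2 nM Tb anti-pERM, 1 h RT. 520/495 nm ratio read. IC50 from 4-parameter logistic fit, mean of several runs.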

[31] = Mutagenicity in Salmonella typhimurium TA1535 at 30 to 5000 ug in presence of S9 metabolic activation system for 48 hrs by ames test; assay type: toxicity, Salmonella enterica subsp. enterica serovar Typhimurium; conditions: in vitro, dose 30-5000 µg; summary of the method: as §3
[32] = target: Dual specificity protein kinase CLK2 (Homo sapiens, UniProt P49760); test: Inhibition of CLK2 (unknown origin) assessed as substrate phosphorylation using coumarin and fluorescein-labeled peptide as substrate incubated for 1 hr by Z'-LYTE kinase assay
Summary of the method: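 CLK2 Z'-LYTE coupled-enzyme kit format, 10-point titration from DMSO; enzyme, substrate and compound reacted 1 h at ambient temperature; after development solution, read at excitation 400 nm; activity from coumarin 445 nm/fluorescein 520 nm emission ratio.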

[33] = Mutagenicity in Salmonella typhimurium TA100 at 30 to 5000 ug in presence of S9 metabolic activation system for 48 hrs by ames test; assay type: toxicity, Salmonella enterica subsp. enterica serovar Typhimurium; conditions: dose 30-5000 µg; summary of the method: as §3
[34] = Oral bioavailability in CD rat measured after 120 mins by LC-MS/MS analysis; assay type: ADME, organism-based; conditions: in vivo

T1 sequence (Q5S007 whole entry G2019S): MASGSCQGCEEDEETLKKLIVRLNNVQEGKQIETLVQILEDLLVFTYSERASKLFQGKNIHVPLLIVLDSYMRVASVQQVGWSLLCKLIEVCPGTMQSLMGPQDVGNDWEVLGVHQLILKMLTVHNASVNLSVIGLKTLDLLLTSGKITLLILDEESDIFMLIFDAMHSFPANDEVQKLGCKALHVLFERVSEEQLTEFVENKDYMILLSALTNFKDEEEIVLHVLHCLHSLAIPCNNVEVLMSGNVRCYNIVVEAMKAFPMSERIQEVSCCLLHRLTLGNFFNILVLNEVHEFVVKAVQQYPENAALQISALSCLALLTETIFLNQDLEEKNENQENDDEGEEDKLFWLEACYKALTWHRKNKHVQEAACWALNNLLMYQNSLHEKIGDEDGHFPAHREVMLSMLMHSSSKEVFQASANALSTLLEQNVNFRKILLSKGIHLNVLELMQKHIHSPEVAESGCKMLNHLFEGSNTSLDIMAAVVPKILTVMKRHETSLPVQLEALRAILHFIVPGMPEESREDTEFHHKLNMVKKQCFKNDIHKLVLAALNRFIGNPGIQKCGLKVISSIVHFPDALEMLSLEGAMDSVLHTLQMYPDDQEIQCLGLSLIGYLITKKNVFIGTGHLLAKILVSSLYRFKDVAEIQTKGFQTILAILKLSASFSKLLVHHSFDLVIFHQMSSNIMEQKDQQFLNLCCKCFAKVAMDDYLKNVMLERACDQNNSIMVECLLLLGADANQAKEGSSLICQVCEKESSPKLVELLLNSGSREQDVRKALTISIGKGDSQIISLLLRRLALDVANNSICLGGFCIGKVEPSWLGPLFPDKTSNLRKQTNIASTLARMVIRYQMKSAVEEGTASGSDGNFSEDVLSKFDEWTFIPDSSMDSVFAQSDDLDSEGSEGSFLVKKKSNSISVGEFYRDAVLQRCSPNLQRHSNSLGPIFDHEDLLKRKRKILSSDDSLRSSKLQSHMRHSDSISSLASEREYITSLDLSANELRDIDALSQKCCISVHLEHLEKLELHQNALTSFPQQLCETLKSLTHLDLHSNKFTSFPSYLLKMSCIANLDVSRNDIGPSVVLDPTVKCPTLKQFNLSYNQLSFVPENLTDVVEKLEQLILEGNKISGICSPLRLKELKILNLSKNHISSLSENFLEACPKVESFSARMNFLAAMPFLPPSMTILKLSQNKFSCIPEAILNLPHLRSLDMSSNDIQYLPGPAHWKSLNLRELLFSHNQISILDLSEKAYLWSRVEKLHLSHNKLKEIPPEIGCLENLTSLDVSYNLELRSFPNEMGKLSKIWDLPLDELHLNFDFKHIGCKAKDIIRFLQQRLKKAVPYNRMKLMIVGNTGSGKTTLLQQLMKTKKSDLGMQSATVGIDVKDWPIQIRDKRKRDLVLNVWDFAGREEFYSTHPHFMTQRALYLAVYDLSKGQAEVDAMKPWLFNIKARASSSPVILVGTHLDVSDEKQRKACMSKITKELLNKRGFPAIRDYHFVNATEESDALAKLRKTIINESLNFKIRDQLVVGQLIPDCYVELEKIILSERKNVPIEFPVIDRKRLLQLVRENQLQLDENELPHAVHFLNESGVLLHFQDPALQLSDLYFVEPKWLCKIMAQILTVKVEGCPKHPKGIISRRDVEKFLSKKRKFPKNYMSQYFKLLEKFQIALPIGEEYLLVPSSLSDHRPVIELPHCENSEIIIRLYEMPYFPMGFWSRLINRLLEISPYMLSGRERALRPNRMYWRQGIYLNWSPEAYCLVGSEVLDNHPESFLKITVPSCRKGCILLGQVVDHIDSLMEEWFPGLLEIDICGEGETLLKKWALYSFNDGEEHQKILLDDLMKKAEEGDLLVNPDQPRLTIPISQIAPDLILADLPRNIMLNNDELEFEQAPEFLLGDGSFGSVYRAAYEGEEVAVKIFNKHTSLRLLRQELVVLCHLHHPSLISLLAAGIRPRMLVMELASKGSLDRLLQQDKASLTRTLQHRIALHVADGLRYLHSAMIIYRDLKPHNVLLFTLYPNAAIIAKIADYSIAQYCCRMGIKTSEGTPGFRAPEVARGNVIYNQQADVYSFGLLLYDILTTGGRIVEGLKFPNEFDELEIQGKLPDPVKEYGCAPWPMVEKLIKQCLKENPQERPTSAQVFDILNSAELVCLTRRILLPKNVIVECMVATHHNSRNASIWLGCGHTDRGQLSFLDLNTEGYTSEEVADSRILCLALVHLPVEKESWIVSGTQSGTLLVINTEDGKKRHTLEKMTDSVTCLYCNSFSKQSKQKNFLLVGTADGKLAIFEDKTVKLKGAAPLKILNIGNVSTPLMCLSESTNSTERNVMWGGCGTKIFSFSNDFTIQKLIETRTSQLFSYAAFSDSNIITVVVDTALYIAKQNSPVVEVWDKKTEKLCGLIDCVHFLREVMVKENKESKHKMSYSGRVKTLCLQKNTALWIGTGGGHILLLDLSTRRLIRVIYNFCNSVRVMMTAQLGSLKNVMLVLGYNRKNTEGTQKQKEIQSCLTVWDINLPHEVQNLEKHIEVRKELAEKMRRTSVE
Dual specificity protein kinase CLK2, sequence (P49760 whole entry): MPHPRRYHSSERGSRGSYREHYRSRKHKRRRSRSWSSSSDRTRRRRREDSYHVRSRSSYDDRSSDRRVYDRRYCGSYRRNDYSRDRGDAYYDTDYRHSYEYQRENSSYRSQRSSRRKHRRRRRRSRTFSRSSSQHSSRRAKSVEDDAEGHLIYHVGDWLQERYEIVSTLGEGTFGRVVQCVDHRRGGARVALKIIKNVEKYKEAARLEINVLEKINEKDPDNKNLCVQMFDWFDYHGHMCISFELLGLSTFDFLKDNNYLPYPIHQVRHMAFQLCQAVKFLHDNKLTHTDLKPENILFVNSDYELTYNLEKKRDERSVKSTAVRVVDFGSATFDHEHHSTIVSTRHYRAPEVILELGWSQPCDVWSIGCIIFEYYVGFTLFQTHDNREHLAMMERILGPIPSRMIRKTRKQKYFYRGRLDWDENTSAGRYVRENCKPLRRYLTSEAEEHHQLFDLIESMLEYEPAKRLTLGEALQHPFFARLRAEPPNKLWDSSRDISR
Substance-P receptor (Homo sapiens), sequence (P25103 whole entry): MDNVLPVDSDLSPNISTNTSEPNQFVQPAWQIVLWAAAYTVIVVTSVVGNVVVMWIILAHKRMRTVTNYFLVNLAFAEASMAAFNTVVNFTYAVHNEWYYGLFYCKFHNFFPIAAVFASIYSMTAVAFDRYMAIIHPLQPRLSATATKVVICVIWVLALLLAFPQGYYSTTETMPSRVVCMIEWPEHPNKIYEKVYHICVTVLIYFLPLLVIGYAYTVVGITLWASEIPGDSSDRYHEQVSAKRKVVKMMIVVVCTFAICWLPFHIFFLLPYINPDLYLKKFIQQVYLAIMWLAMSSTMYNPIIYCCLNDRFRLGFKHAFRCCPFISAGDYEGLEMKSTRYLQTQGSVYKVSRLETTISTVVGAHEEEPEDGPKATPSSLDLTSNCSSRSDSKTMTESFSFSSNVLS
Voltage-gated inwardly rectifying potassium channel KCNH2, sequence (Q12809 whole entry): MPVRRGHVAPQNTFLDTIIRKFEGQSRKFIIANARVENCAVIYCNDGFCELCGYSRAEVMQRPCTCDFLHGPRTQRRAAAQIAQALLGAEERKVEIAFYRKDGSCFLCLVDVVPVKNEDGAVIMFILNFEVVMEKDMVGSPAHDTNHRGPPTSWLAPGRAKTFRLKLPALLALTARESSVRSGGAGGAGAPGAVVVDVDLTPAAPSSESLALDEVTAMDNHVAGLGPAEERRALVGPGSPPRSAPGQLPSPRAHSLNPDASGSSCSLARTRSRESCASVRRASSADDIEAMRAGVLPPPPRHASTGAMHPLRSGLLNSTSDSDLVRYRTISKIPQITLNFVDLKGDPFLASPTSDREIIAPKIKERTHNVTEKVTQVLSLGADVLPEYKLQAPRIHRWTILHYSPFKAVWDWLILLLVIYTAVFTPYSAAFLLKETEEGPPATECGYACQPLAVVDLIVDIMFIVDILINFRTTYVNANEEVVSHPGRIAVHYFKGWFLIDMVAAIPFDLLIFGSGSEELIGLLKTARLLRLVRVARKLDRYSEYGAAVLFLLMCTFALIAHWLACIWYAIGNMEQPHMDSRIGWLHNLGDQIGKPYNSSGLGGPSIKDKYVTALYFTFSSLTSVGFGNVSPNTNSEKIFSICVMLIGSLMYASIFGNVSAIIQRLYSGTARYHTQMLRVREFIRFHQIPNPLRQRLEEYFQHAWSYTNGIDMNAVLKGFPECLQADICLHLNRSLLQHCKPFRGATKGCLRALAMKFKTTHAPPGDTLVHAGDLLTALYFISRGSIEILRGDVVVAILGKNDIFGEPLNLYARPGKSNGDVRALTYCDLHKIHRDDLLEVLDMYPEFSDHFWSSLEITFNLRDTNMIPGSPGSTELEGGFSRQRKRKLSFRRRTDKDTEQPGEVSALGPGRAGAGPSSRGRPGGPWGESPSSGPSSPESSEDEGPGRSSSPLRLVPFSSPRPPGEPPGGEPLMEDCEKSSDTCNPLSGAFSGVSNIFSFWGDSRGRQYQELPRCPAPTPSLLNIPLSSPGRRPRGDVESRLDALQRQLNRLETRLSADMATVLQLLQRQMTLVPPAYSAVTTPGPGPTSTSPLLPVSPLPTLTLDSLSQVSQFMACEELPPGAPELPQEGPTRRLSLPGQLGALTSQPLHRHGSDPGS
Adenosine receptor A2a (Homo sapiens), sequence (P29274 whole entry): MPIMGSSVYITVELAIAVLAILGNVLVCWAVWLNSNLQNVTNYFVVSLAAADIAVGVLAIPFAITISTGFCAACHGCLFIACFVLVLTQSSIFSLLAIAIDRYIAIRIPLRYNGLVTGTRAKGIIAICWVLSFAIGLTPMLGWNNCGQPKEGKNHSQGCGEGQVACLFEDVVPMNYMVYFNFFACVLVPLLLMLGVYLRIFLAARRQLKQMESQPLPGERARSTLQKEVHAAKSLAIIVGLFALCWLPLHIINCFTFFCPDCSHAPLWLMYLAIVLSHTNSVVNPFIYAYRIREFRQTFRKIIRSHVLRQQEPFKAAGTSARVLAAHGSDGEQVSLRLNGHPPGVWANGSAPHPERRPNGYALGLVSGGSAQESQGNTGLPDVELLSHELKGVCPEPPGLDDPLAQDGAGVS

- MRT [2]: 3.6 h
- Drug metabolism [3]: Metabolite_Detected
- MRT [4]: 5.2 h
- Selectivity ratio (Homo sapiens [5]): > 100
- Selectivity ratio (Homo sapiens [7]): > 100
- bioavailability [8]: 43%
- inhibition [9]: > 50%
- CL [11]: 5722 mL/min/kg
- CL/F [13]: 10 mL/min/kg
- IC50 [14]: 0.0025 µM
- Papp at 3 h, 0.1 µM [15]: 35 ×10⁻⁶ cm/s
- Drug metabolism [16]: Metabolite_Detected
- Selectivity ratio (Homo sapiens [18]): > 100
- inhibition [19]: > 50%
- CL/F [21]: 15 mL/min/kg
- CL [24]: 14531 mL/min/kg
- Ratio IC50 (Homo sapiens [25]): 63
- Kp [26]: 0.6
- inhibition [27]: > 50%
- IC50 [28]: 21.8 µM
- inhibition (Cavia porcellus): > 50%
- IC50 [30]: 0.001 µM
- IC50 [32]: 0.063 µM
- bioavailability [34]: 16%
SMILES: Cn1cc(-c2cccc(C(=O)Nc3cc(N4CC[C@@H](C(C)(C)O)C4)ncc3C(F)(F)F)n2)cn1
- inhibition in vivo at 30 mg/kg [1]: 35%
- Activity [6]: Non-Toxic
- inhibition in vivo at 3 mg/kg [10]: 2%
- inhibition in vivo at 100 mg/kg [12]: 56%
- Activity [17]: Non-Toxic
- IC50 [20]: 29.9 µM
- IC50 [22]: 7.6 µM
- inhibition in vivo at 10 mg/kg [23]: 13%
- Activity [29]: Non-Toxic
- Activity [31]: Non-Toxic
- Activity [33]: Non-Toxic
